Measured values reported in ChEMBL document CHEMBL3108729, “Design, synthesis and anticonvulsant evaluation of N-(benzo[d]thiazol-2-ylcarbamoyl)-2-methyl-4-oxoquinazoline-3(4H)-carbothioamide derivatives: a hybrid pharmacophore approach” (Eur J Med Chem, 2013).
Active and inactive are the calls of the source. The calls are words filed in the database; no cut-off is given here.

Columns and labels:
Mus musculus [1] = assay: Anticonvulsant activity in albino mouse assessed as protection against maximal electroshock-induced seizures at 300 mg/kg, ip measured after 0.5 hrs; type: functional, organism-based; design: dose 300 mg/kg
Mus musculus [2] = assay: Anticonvulsant activity in albino mouse assessed as protection against maximal electroshock-induced seizures at 300 mg/kg, ip measured after 4 hrs; type: functional, organism-based; design: dose 300 mg/kg
Mus musculus [3] = assay: Neurotoxicity in ip dosed albino mouse after 0.5 hrs by rotorod test; type: toxicity, organism-based; conditions: in vivo
How it was run: (§1)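 Swiss mice, four per dose, received 30, 100 or 300 mg/kg i.p. and were placed on a rotorod at 0.5 and 4 h. Neurotoxicity meant failure to keep balance for 1 min. The value reported is the minimum dose affecting half or more of the mice.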

Mus musculus [4] = assay: Anticonvulsant activity in ip dosed albino mouse assessed as protection against maximal electroshock-induced seizures after 0.5 hrs; type: functional; conditions: read-out: MED
Mus musculus [5] = assay: Neurotoxicity in albino mouse at 300 mg/kg, ip after 4 hrs by rotorod test; type: toxicity, organism-based; design: dose 300 mg/kg, route intraperitoneal; conditions: in vivo; how it was run: as §1
Mus musculus [6] = assay: Anticonvulsant activity in ip dosed albino mouse assessed as protection against maximal electroshock-induced seizures after 4 hrs; type: functional; conditions: read-out: MED
[7] = Neurotoxicity in po dosed albino rat after 1 hr; type: toxicity, organism-based; conditions: in vivo
Mus musculus [8] = assay: Neurotoxicity in ip dosed albino mouse after 4 hrs by rotorod test; type: toxicity, organism-based; conditions: in vivo; how it was run: as §1
Rattus norvegicus [9] = assay: Anticonvulsant activity in po dosed albino rat assessed as protection against maximal electroshock-induced seizures after 1 hr; type: functional
Rattus norvegicus [10] = assay: Anticonvulsant activity in po dosed albino rat assessed as protection against pentylenetetrazole-induced seizure after 1 hr; type: functional
Rattus norvegicus [11] = assay: Anticonvulsant activity in po dosed albino rat assessed as protection against pentylenetetrazole-induced seizure after 2 hrs; type: functional
[12] = Neurotoxicity in po dosed albino mouse after 1 hr; type: toxicity, organism-based; conditions: in vivo
[13] = Protective index, ratio of TD50 for neurotoxicity to ED50 for protection against pentylenetetrazole-induced seizure in albino rat after 2 hrs; type: toxicity, organism-based; conditions: in vivo, read-out: Ratio TD50/ED50
How it was run: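 Groups of eight rats were dosed orally at the previously estimated time of peak effect, at several doses, until at least three points fell within 10–90% protection or minimal neurotoxicity. ED50 and TD50 with 95% confidence limits came from regression of the plotted data. Protective index was calculated as TD50/ED50.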

Mus musculus [14] = assay: Anticonvulsant activity in ip dosed albino mouse assessed as protection against 6 Hz electroshock-induced seizures after 1 hr; type: functional
Mus musculus [15] = assay: Neurotoxicity in albino mouse at 300 mg/kg, ip after 0.5 hrs by rotorod test; type: toxicity, organism-based; design: dose 300 mg/kg, route intraperitoneal; conditions: in vivo
How it was run: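 Swiss mice (25–30 g), four per dose, got 30, 100 or 300 mg/kg i.p. and were checked on the rotorod at 0.5 and 4 h. Motor impairment meant failure to keep equilibrium on the rod for 1 min. The value is the minimum dose at which half or more of the mice were impaired.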

Rattus norvegicus [16] = assay: Anticonvulsant activity in po dosed albino rat assessed as protection against maximal electroshock-induced seizures after 2 hrs; type: functional
[17] = Neurotoxicity in po dosed albino rat after 2 hrs; type: toxicity, organism-based; conditions: in vivo
How it was run: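 Rats on oral fixed-dose testing (30 or 50 mg/kg) were scored for motor impairment in parallel with seizure testing, at five time points from one quarter hour to 4 h. The rotorod end point was failure to keep equilibrium for 1 min.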

Rattus norvegicus [18] = assay: Anticonvulsant activity in Wistar rat assessed as inhibition of GABA-induced seizures measuring minimum GABA level per 100 mg whole brain required for 50 % inhibition at 30 mg/kg, ip as single dose measured after 2 hrs (reference value: 46.4 +/- 5.50 ug/100 mg brain); type: functional; conditions: route intraperitoneal
Rattus norvegicus [19] = assay: Anticonvulsant activity in Wistar rat assessed as inhibition of GABA-induced seizures measuring minimum GABA level per 100 mg whole brain required for 50 % inhibition at 30 mg/kg, po for 7 days (reference value: 51.5 +/- 2.60 ug/100 mg brain); type: functional
How it was run: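 Adult Wistar rats in groups of six were dosed orally at 30 mg/kg for 7 days. Whole-brain GABA was then measured enzymatically in ethanol extracts as µg/100 mg tissue. Values are mean ± SEM of six rats versus control (Student's t test).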

Which Activity (Mus musculus [1]) does the source give for `COc1ccc2nc(NC(=O)NC(=S)n3c(C)nc4cc(F)ccc4c3=O)sc2c1` here?
Its Activity is “inactive”.

And the Activity (Mus musculus [2])?
Its Activity is “inactive”.

Which MTC (Mus musculus [3]) does the source give for `Cc1nc2cc(F)ccc2c(=O)n1C(=S)NC(=O)Nc1nc2c(Cl)cccc2s1` here?
Its MTC is 300 mg/kg.

And the Activity (Mus musculus [2])?
Its Activity is “inactive”.

What about the minimal effective dose (Mus musculus [4]) of the same molecule?
Its minimal effective dose is 300 mg/kg.

What about the Activity (Mus musculus [5]) of the same molecule?
Its Activity is “Non-toxic”.

Which MTC (Mus musculus [3]) does the source give for `NC(=O)N1c2ccccc2C=Cc2ccccc21` [CARBAMAZEPINE] here?
Its MTC is 100 mg/kg.

And the minimal effective dose (Mus musculus [6])?
The minimal effective dose was 100 mg/kg.

And the minimal effective dose (Mus musculus [4])?
Its minimal effective dose is 30 mg/kg.

And the TD50 at 1 h [7]?
The TD50 at 1 h was 1530 µmol/kg.

And the MTC (Mus musculus [8])?
The MTC was 300 mg/kg.

What about the ED50 (Rattus norvegicus [9]) of the same molecule?
The ED50 was 15.1 µmol/kg.

What about the ED50 (Rattus norvegicus [10]) of the same molecule?
The ED50 was > 1060 µmol/kg.

What does the source list for `Cc1nc2cc(F)ccc2c(=O)n1C(=S)NC(=O)Nc1nc2c(Br)cccc2s1`?
MTC (Mus musculus [3]): 300 mg/kg; Activity (Mus musculus [2]): inactive; minimal effective dose (Mus musculus [4]): 300 mg/kg; Activity (Mus musculus [5]): Non-toxic

For `Cc1nc2ccccc2c(=O)n1C(=S)NC(=O)Nc1nc2c(Cl)cccc2s1`, which MTC (Mus musculus [3]) is on record?
The MTC was 300 mg/kg.

What about the Activity (Mus musculus [1]) of the same molecule?
The Activity was “inactive”.

What about the Activity (Mus musculus [2]) of the same molecule?
Its Activity is “inactive”.

What about the Activity (Mus musculus [5]) of the same molecule?
Its Activity is “Non-toxic”.

With `Cc1nc2cc(Cl)ccc2c(=O)n1C(=S)NC(=O)Nc1nc2ccc(Br)cc2s1` as the molecule, how does the MTC (Mus musculus [3]) read?
Its MTC is 300 mg/kg.

And the Activity (Mus musculus [2])?
The Activity was “inactive”.

What about the minimal effective dose (Mus musculus [4]) of the same molecule?
The minimal effective dose was 100 mg/kg.

And the MTC (Mus musculus [8])?
The MTC was 300 mg/kg.

For `Cc1nc2ccccc2c(=O)n1C(=S)NC(=O)Nc1nc2c(Br)cccc2s1`, which Activity (Mus musculus [1]) is on record?
Its Activity is “inactive”.

What about the Activity (Mus musculus [2]) of the same molecule?
Its Activity is “inactive”.

Which Activity (Mus musculus [1]) does the source give for `CCC1(C)CC(=O)NC1=O` (configuration not stated) [ETHOSUXIMIDE] here?
Its Activity is “inactive”.

What about the ED50 (Rattus norvegicus [11]) of the same molecule?
Its ED50 is 1180 µmol/kg.

And the TD50 at 1 h [12]?
The TD50 at 1 h was 2410 µmol/kg.

What about the selectivity ratio at 2 h [13] of the same molecule?
The selectivity ratio at 2 h was > 3.

What about the ED50 (Mus musculus [14]) of the same molecule?
Its ED50 is 1180 µmol/kg.

And the Activity (Mus musculus [2])?
The Activity was “inactive”.

And the Activity (Mus musculus [15])?
Its Activity is “Non-toxic”.

And the ED50 (Rattus norvegicus [16])?
The ED50 was > 3540 µmol/kg.

What about the Activity (Mus musculus [5]) of the same molecule?
Its Activity is “Non-toxic”.

What about the TD50 at 2 h [17] of the same molecule?
Its TD50 at 2 h is > 3540 µmol/kg.

With `Cc1ccc2nc(NC(=O)NC(=S)n3c(C)nc4cc(Cl)ccc4c3=O)sc2c1` as the molecule, how does the Activity (Mus musculus [1]) read?
Its Activity is “inactive”.

What about the Activity (Mus musculus [2]) of the same molecule?
The Activity was “inactive”.

Which Activity (Rattus norvegicus [18]) does the source give for `CN1C(=O)CC(=O)N(c2ccccc2)c2cc(Cl)ccc21` [CLOBAZAM] here?
Its Activity is 101 µg.

And the GABA level (Rattus norvegicus [19])?
Its GABA level is 110 µg/100 mg brain.

For `Cc1nc2ccccc2c(=O)n1C(=S)NC(=O)Nc1nc2ccc(Br)cc2s1`, which MTC (Mus musculus [3]) is on record?
Its MTC is 300 mg/kg.

And the minimal effective dose (Mus musculus [6])?
Its minimal effective dose is 300 mg/kg.

And the minimal effective dose (Mus musculus [4])?
The minimal effective dose was 100 mg/kg.

And the Activity (Mus musculus [5])?
The Activity was “Non-toxic”.

What does the source list for `Cc1nc2cc(Cl)ccc2c(=O)n1C(=S)NC(=O)Nc1nc2ccc(Cl)cc2s1`?
MTC (Mus musculus [3]): 300 mg/kg; minimal effective dose (Mus musculus [6]): 100 mg/kg; minimal effective dose (Mus musculus [4]): 100 mg/kg

Which MTC (Mus musculus [3]) does the source give for `Cc1nc2ccccc2c(=O)n1C(=S)NC(=O)Nc1nc2ccc(F)cc2s1` here?
The MTC was 300 mg/kg.

And the minimal effective dose (Mus musculus [6])?
The minimal effective dose was 100 mg/kg.

And the minimal effective dose (Mus musculus [4])?
Its minimal effective dose is 30 mg/kg.

What about the Activity (Mus musculus [5]) of the same molecule?
The Activity was “Non-toxic”.

With `Cc1nc2cc(F)ccc2c(=O)n1C(=S)NC(=O)Nc1nc2ccc(Cl)cc2s1` as the molecule, how does the MTC (Mus musculus [3]) read?
Its MTC is 100 mg/kg.

What about the Activity (Mus musculus [2]) of the same molecule?
The Activity was “inactive”.

And the minimal effective dose (Mus musculus [4])?
Its minimal effective dose is 300 mg/kg.

And the Activity (Mus musculus [5])?
Its Activity is “Non-toxic”.

Which results are given for `Cc1nc2cc(Cl)ccc2c(=O)n1C(=S)NC(=O)Nc1nc2ccc(F)cc2s1`?
minimal effective dose (Mus musculus [6]): 300 mg/kg; minimal effective dose (Mus musculus [4]): 300 mg/kg

Which results are given for `Cc1nc2cc(F)ccc2c(=O)n1C(=S)NC(=O)Nc1nc2ccc(O)cc2s1`?
Activity (Mus musculus [1]): inactive; Activity (Mus musculus [2]): inactive

Which Activity (Mus musculus [1]) does the source give for `Cc1nc2cc(F)ccc2c(=O)n1C(=S)NC(=O)Nc1nc2ccc(F)cc2s1` here?
Its Activity is “inactive”.

What about the Activity (Mus musculus [2]) of the same molecule?
The Activity was “inactive”.
